In ChEMBL document CHEMBL4265908, “Structure-activity and structure-property relationships of novel Nrf2 activators with a 1,2,4-oxadiazole core and their therapeutic effects on acetaminophen (APAP)-induced acute liver injury” (Eur J Med Chem, 2018) one finds Activity and solubility data, which are given here for one molecule.

In brackets after ≈: the same amount, converted by molar mass. Activity calls are given as the source filed them. The rule behind the calls is not given here.

In data set [1] the target is T1, Nuclear factor erythroid 2-related factor 2 (Homo sapiens) (UniProt Q16236).
T1 sequence (whole entry): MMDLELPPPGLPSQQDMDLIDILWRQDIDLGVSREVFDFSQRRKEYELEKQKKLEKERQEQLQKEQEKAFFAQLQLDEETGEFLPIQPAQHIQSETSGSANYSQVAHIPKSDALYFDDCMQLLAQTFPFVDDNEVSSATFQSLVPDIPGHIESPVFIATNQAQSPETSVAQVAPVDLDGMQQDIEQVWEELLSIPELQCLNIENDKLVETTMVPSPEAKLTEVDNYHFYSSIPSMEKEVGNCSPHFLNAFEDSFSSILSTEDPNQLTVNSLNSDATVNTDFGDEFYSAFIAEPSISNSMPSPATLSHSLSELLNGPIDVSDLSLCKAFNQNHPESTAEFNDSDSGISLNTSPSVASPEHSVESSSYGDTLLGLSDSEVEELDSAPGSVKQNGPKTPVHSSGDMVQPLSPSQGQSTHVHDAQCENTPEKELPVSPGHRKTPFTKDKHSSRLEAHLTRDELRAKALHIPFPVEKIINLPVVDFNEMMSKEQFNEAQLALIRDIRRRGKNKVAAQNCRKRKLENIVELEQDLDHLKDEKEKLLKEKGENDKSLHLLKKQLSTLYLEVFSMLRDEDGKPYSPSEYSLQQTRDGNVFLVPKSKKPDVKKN
In words: Activation of Nrf2 in human LO2 cells assessed as increase in HO-1 mRNA expression level by qRT-PCR analysis. Format: cell-based. The gist of the method: (§1)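 LO2 cells in DMEM with 10% FBS were exposed to 0, 2.5, 5, 10, 20 or 40 μM compound for 12 h. Transcripts measured by qRT-PCR: 40 cycles of 95 °C for 5 s and 60 °C for 30 s. Normalized to GAPDH and expressed as fold over the untreated control. Mean ± SD, n = 3.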

Data set [2] concerns the target T1, Nuclear factor erythroid 2-related factor 2 (Homo sapiens). In words: Activation of Nrf2 in human LO2 cells cotreated with Nrf2 siRNA assessed as increase in HO-1 mRNA expression level at 20 uM by qRT-PCR analysis. Format: cell-based. The gist of the method: (§2)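 LO2 cells plated at 7 × 10^5 per 60 mm dish and transfected with 50 nM Nrf2 siRNA (scrambled siRNA as control). After 24 h, fresh medium was added and cells grown a further 48 h. Then 20 μM compound for 12 h. Nrf2, NQO1, GCLM and HO-1 mRNA measured by qRT-PCR, normalized to GAPDH, as fold over control.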

Data set [3] has as its system L02. Nature of the data set: Cytotoxicity against human LO2 cells up to 160 uM after 24 hrs by MTT assay. Format: cell-based. To be noted: l02, 24 h. The gist of the method:
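LO2 cells plated for 12 h, then treated for 24 h with 0, 0.2, 2, 20, 40, 80 or 160 μM compound diluted in medium from a DMSO stock. MTT (5 mg/mL stock) added for 4 h, formazan dissolved in DMSO, A570 read. Viability computed from OD relative to DMSO control and blank. Mean ± SD of three experiments.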

Data set [4] concerns the target T1, Nuclear factor erythroid 2-related factor 2 (Homo sapiens). Nature of the data set: Activation of Nrf2 in human HepG2-ARE-C8 cells assessed as induction of ARE-mediated luciferase activity at 1 uM after 24 hrs by luciferase reporter gene assay relative to control. Format: cell-based. The gist of the method: (§3)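 HepG2-ARE-C8 cells stably carrying ARE-luciferase, grown in DMEM with 10% FBS at 37 °C and 5% CO2. Seeded at 5 × 10^4 cells/well, left overnight, then given compound diluted from a 10 mM DMSO stock for 24 h. Cells lysed and luciferase read as RLU. Inductivity = (RLUtest − RLUblank)/(RLUcontrol − RLUblank), with DMSO as control. Mean ± SEM of three experiments.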

The test system of data set [5] is L02. In words: Hepatoprotective activity against APAP-induced cell injury in human LO2 cells assessed as increase in cell viability at 20 uM pretreated for 24 hrs followed by APAP treatment measured after 24 hrs by MTT assay. In kind it is functional. The gist of the method: (§4)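 LO2 cells plated for 12 h and pretreated for 24 h with 5, 10 or 20 μM compound. One arm was first transfected with 50 nM Nrf2 siRNA before receiving 20 μM compound. Medium then replaced with medium containing 8 mM APAP for 24 h. Viability by MTT at A570. Mean ± SD of three experiments.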

Data set [6] relates to Mus musculus. Nature of the data set: Hepatoprotective activity against APAP-induced liver injury in C57BL/6 mouse assessed as reduction in serum ALT levels administered ip for 7 consecutive days followed by APAP challenge 1 hr post last compound dose and measured after 24 hrs. In kind it is functional, organism-based. The essentials: (§5)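 Female C57BL/6 mice (20–25 g, n = 10/group) received 10, 50 or 100 mg/kg/day ip in saline for 7 days. One hour after the last dose they received APAP 300 mg/kg in saline. Killed 24 h later. Serum ALT/AST by kit. Liver homogenates (pH 7.0 phosphate) used for GSH (A420, μmol/g protein), GST (A412, U/mg protein) and SOD. Liver also analyzed by western blot (β-actin normalized), qRT-PCR (GAPDH normalized) and H&E.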

The subject of data set [7] is Mus musculus. Nature of the data set: In vivo activation of Nrf2 in APAP-induced liver injury in C57BL/6 mouse assessed as increase in Nrf2 protein expression level at 10 to 100 mg/kg, ip administered for 7 consecutive days followed by APAP challenge 1 hr post last compound dose and measured after 24 hrs by Western blot analysis. Format: functional, organism-based. The gist of the method: as §5

The test system of data set [8] is Mus musculus. Nature of the data set: In vivo activation of Nrf2 in APAP-induced liver injury in C57BL/6 mouse assessed as increase in Nrf2 mRNA expression level administered ip for 7 consecutive days followed by APAP challenge 1 hr post last compound dose and measured after 24 hrs by qRT-PCR analysis. In kind it is functional, organism-based. The essentials:
as §5

Data set [9] can be described thus: Intrinsic aqueous solubility of the compound by potentiometric titration method. In kind it is physicochemical. The essentials: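 Intrinsic aqueous solubility and logD at pH 7.4 determined by Avdeef-Bucher potentiometric titration on a pION Gemini Profiler.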
The target in data set [10] is T1, Nuclear factor erythroid 2-related factor 2 (Homo sapiens). Nature of the data set: Activation of Nrf2 in human HepG2-ARE-C8 cells assessed as induction of ARE-mediated luciferase activity at 0.1 uM after 24 hrs by luciferase reporter gene assay relative to control. Format: cell-based. The essentials:
as §3

The subject of data set [11] is Mus musculus. Nature of the data set: Hepatoprotective activity against APAP-induced liver injury in C57BL/6 mouse assessed as increase in GSH levels administered ip for 7 consecutive days followed by APAP challenge 1 hr post last compound dose and measured after 24 hrs. In kind it is functional, organism-based. The gist of the method: as §5
The subject of data set [12] is Mus musculus. Nature of the data set: Hepatoprotective activity against APAP-induced liver injury in C57BL/6 mouse assessed as decrease in APAP-induced cell necrosis administered ip for 7 consecutive days followed by APAP challenge 1 hr post last compound dose and measured after 24 hrs by hematoxylin/eosin staining based assay. Format: functional, organism-based. The essentials: as §5

Data set [13] addresses T1, Nuclear factor erythroid 2-related factor 2 (Homo sapiens). In words: Activation of Nrf2 in human LO2 cells assessed as increase in GCLC mRNA expression level by qRT-PCR analysis. Format: cell-based. The gist of the method:
as §1

Data set [14] has the same target. In words: Activation of Nrf2 in human HepG2-ARE-C8 cells assessed as induction of ARE-mediated luciferase activity at 0.01 uM after 24 hrs by luciferase reporter gene assay relative to control. In kind it is cell-based. The gist of the method: as §3
The target is the same in data set [15]. In words: Activation of Nrf2 in human LO2 cells cotreated with Nrf2 siRNA assessed as increase in Nrf2 mRNA expression level at 20 uM by qRT-PCR analysis. Format: cell-based. The essentials:
as §2

The test system of data set [16] is L02. In words: Hepatoprotective activity against APAP-induced cell injury in human LO2 cells assessed as increase in cell viability pretreated for 24 hrs followed by APAP treatment measured after 24 hrs by MTT assay. Format: functional, cell-based. The gist of the method:
as §4

Regarding `Cc1ccc(-c2noc(-c3ccc(F)c(F)c3)n2)cn1`, the Activity result was “Dose-dependent effect” in data set [1]; “<= 7%” with L02 [3]; 16.1 in data set [4]; 80% with L02 [5]; “Dose-dependent effect” with Mus musculus [6]; “Dose-dependent effect” with Mus musculus [8]. The Activity in [10] was 3.46; in the data set on Mus musculus [11], “Dose-dependent effect”; in the data set with Mus musculus [12], “Dose-dependent effect”; in data set [13], “Dose-dependent effect”; in data set [14], 2.75; with L02 [16], “Dose-dependent effect”. In addition, the result (in data set [2]; in the data set with Mus musculus [7]; in data set [15]) was Active. In [9], this molecule came in with a solubility of 250 µM (≈ 68.3 µg/mL).
